Laboratory results taken from ChEMBL document CHEMBL4706613, “Novel 3-substituted coumarins as selective human carbonic anhydrase IX and XII inhibitors: Synthesis, biological and molecular dynamics analysis” (Eur J Med Chem, 2021).

Key:
[1] = target: Carbonic anhydrase 12 (Homo sapiens, UniProt O43570); experiment: Inhibition of human CA12 preincubated for 6 hrs by phenol red dye based stopped flow CO2 hydration assay
[2] = target: T1, Carbonic anhydrase 2 (Homo sapiens, UniProt P00918); experiment: Inhibition of human CA2 preincubated for 6 hrs by phenol red dye based stopped flow CO2 hydration assay
In short: (§1)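 Ki values are the mean of three separate assays, with errors within ±5–10% of the reported values. Coumarin derivatives were incubated with the enzyme for 6 h before measurement.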

[3] = target: T2, Carbonic anhydrase 9 (Homo sapiens, UniProt Q16790); experiment: Inhibition of human CA9 preincubated for 6 hrs by phenol red dye based stopped flow CO2 hydration assay; in short: as §1
[4] = target: T3, Carbonic anhydrase 1 (Homo sapiens, UniProt P00915); experiment: Inhibition of human CA1 preincubated for 6 hrs by phenol red dye based stopped flow CO2 hydration assay; in short: as §1
T3 sequence (P00915 whole entry): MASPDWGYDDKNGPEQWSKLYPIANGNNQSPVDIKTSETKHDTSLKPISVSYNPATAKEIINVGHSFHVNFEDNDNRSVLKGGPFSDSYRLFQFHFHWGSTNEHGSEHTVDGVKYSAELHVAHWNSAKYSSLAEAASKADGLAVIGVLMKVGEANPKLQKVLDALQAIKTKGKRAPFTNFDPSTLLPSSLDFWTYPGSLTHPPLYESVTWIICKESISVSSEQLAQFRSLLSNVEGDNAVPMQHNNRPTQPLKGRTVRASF

[5] = target: T2, Carbonic anhydrase 9; experiment: Inhibition of human CA9 preincubated for 15 mins by phenol red dye based stopped flow CO2 hydration assay
[6] = target: T1, Carbonic anhydrase 2; experiment: Inhibition of human CA2 preincubated for 15 mins by phenol red dye based stopped flow CO2 hydration assay
[7] = target: T3, Carbonic anhydrase 1; experiment: Inhibition of human CA1 preincubated for 15 mins by phenol red dye based stopped flow CO2 hydration assay

Chain of Carbonic anhydrase 12 (O43570 whole entry): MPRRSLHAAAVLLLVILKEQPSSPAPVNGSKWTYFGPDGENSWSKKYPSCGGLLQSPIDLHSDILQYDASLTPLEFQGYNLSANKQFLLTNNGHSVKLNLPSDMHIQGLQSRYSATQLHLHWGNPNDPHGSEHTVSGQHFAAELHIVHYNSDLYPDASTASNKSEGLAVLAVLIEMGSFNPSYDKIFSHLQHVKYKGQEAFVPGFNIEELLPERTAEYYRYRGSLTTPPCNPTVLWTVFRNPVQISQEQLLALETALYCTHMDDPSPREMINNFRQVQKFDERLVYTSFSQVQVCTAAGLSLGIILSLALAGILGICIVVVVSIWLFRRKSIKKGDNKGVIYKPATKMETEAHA

| Compound | Ki [1] [nM] | Ki [2] [nM] | Ki [3] [nM] | Ki [4] [nM] | Ki [5] [nM] | Ki [6] [nM] | Ki [7] [nM] |
| --- | --- | --- | --- | --- | --- | --- | --- |
| O=C(CS(=O)(=O)c1ccccc1)c1cc2ccccc2oc1=O | 60.1 | > 100000 | 41.4 | > 100000 |  |  |  |
| C/C(=N\Nc1ccc(S(N)(=O)=O)cc1)c1cc2ccccc2oc1=O |  |  |  |  | 43.8 |  |  |
| C/C(=N\Nc1ccc(S(N)(=O)=O)cc1)c1cc2cc(Br)ccc2oc1=O |  |  |  |  | 24.2 |  |  |
| O=C(N/N=C(\CS(=O)(=O)c1ccccc1)c1cc2ccccc2oc1=O)c1ccccc1 |  | > 100000 | 16000 | > 100000 |  |  |  |
| Cc1ccc(S(=O)(=O)C/C(=N\Nc2ccccc2)c2cc3ccccc3oc2=O)cc1 |  | > 100000 | 3940 | > 100000 |  |  |  |
| C/C(=N\NC(=O)c1ccc(S(N)(=O)=O)cc1)c1cc2ccccc2oc1=O |  |  |  |  | 31.6 | 26.3 | 77.6 |
| Cc1ccc(S(=O)(=O)C/C(=N\NC(=O)c2ccc(S(N)(=O)=O)cc2)c2cc3ccccc3oc2=O)cc1 |  |  |  |  | 42.1 | 365 | 1350 |
| O=c1oc2ccc(Br)cc2cc1/C(CS(=O)(=O)c1ccccc1)=N/Nc1ccccc1 |  | > 100000 | 4640 | > 100000 |  |  |  |
| Cc1ccc(S(=O)(=O)C/C(=N\Nc2ccc(S(N)(=O)=O)cc2)c2cc3ccccc3oc2=O)cc1 |  |  |  |  | 76 | 560 | 2600 |
| NS(=O)(=O)c1ccc(C(=O)N/N=C(\CS(=O)(=O)c2ccccc2)c2cc3ccccc3oc2=O)cc1 |  |  |  |  | 18.6 | 225 | 1540 |
| C/C(=N\NC(=O)c1ccc(S(N)(=O)=O)cc1)c1cc2cc(Br)ccc2oc1=O |  |  |  |  | 19.8 | 12.1 | 92.5 |
| NS(=O)(=O)c1ccc(N/N=C(\CS(=O)(=O)c2ccccc2)c2cc3ccccc3oc2=O)cc1 |  |  |  |  | 89.1 | 442 | 824 |
| O=C(N/N=C(\CS(=O)(=O)c1ccccc1)c1cc2cc(Br)ccc2oc1=O)c1ccccc1 |  | > 100000 | 8860 | > 100000 |  |  |  |
| O=C(CS(=O)(=O)c1ccccc1)c1cc2cc(Br)ccc2oc1=O |  | > 100000 | 76.6 | > 100000 |  |  |  |

Now from value to compound:

| Ki [1] [nM] | Ki [2] [nM] | Ki [3] [nM] | Ki [4] [nM] | Ki [5] [nM] | Ki [6] [nM] | Ki [7] [nM] | Compound |
| --- | --- | --- | --- | --- | --- | --- | --- |
|  | > 100000 | 1500 | > 100000 |  |  |  | O=c1oc2ccccc2cc1/C(CS(=O)(=O)c1ccccc1)=N/Nc1ccccc1 |
|  |  |  |  | 63.6 | 276 | 3460 | NS(=O)(=O)c1ccc(N/N=C(\CS(=O)(=O)c2ccccc2)c2cc3cc(Br)ccc3oc2=O)cc1 |
|  | > 100000 | 87.2 | > 100000 |  |  |  | Cc1ccc(S(=O)(=O)CC(=O)c2cc3cc(Br)ccc3oc2=O)cc1 |
|  |  |  |  |  | 538 | 3960 | Cc1ccc(S(=O)(=O)C/C(=N\Nc2ccc(S(N)(=O)=O)cc2)c2cc3cc(Br)ccc3oc2=O)cc1 |
|  | > 100000 | 8110 | > 100000 |  |  |  | Cc1ccc(S(=O)(=O)C/C(=N\Nc2ccccc2)c2cc3cc(Br)ccc3oc2=O)cc1 |
|  | > 100000 | 66.3 | > 100000 |  |  |  | Cc1ccc(S(=O)(=O)CC(=O)c2cc3ccccc3oc2=O)cc1 |
